# Screening data as filed in PubChem BioAssay.
# The list is not random: actives were taken first. Their share in the collection is about 4.2%.
# GAA850 FXN act: activators of GAA850 frataxin (FXN) promoter; HEK293 lucGAA850 FXN promoter luciferase reporter, 24 h; percent of 10 µM SAHA response; activation, % at 6 µM; 360,000 tested, 0.56% active;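 active means activation above the average of all compounds screened plus 3 SD, cutoff fixed separately per campaign, cut at about 7.5% in these data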
# SENP1 inh: inhibitors of human SENP1 SUMO protease catalytic domain; Q9P0U3; recombinant SENP1 catalytic domain, CyPet-SUMO1-YPet FRET cleavage; inhibition, % at 10 µM; 360,000 tested, 0.21% active; AID 624204;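 active means inhibition at least 30% at 10 µM, raw YFP signal under a set limit, fluorescence ratio 0.5 to 1.5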
# Target sequence (Q9P0U3 419-644 limits assumed): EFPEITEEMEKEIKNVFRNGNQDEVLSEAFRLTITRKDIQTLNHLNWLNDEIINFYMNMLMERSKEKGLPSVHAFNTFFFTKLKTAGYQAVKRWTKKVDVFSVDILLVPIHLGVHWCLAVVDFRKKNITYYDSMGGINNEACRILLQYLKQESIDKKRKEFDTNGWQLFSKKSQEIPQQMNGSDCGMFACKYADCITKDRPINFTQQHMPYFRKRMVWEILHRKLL
#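 Test system: recombinant human SENP1 catalytic domain, His6-tagged / Medium: pH 8 Tris buffer with EDTA, NaCl, BME, BSA, NP40, catalase / Also added: SUMO1 FRET substrate flanked by Cypet and Ypet, 25 nM / Times: 50 min reaction at room temperature / Signal: FRET, CFP and YFP emission / Control set: no-enzyme low control and enzyme-plus-DMSO high control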
# HDAC3 inh: blocks human histone deacetylase 3; recombinant HDAC3, fluorogenic peptide/trypsin coupled, fluorescence; inhibition, % at 8.3 µM; 320,000 tested, 0.15% active; AID 2718; in the data active means inhibition above about 26%, passing the limit was not always enough; inconclusive means no clear call, values can overlap the other calls
# CTSL1 counter-1: blocks F. hepatica cathepsin L1 in PFM18AAP counter-screen; recombinant F. hepatica cathepsin L1, Z-Leu-Arg-MCA fluorescence; inhibition, % at 5.96 µM; 300,000 tested, 0.49% active; AID 1906;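 active means inhibition above the mean of all tested compounds plus 3 SD, set per screening campaign, cut at about 17% in these data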
# PfM18AAP inh-1: blocks P. falciparum M18 aspartyl aminopeptidase | recombinant PfM18AAP, H-Glu-NHMec fluorogenic cleavage | inhibition, % at 7.35 µM | 290,000 tested, 1.2% active;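 active means inhibition above the campaign mean inhibition over all tested compounds plus 3 SD, cut at about 28% in these data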
# AHR act: activators of human aryl hydrocarbon receptor; P35869; AHR-responsive luciferase reporter cells, luminescence; activation, % at 5 µM; 320,000 tested, 2.5% active; in the data active means activation above about 47%
# PfM18AAP inh-2: PfM18AAP inhibition, confirmation. 2,400 tested, 28% active. inhibition, % at 7.35 µM. shares compounds with PfM18AAP inh-1. AID 2170. recombinant PfM18AAP, H-Glu-NHMec fluorogenic cleavage;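 active means mean inhibition over replicate wells above the hit cutoff set for the earlier primary screen, cut at about 29% in these data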
# CTSL1 counter-2: Cathepsin L (human) inhibition, confirmation. purified cathepsin L1, Z-Leu-Arg-MCA fluorescence. AID 2178. inhibition, % at 5.96 µM. 2,400 tested, under 10 active. shares compounds with PfM18AAP inh-1;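 active means average inhibition across replicates above the hit cutoff set in the earlier primary screen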
# Target sequence (P07711 whole entry, looked up): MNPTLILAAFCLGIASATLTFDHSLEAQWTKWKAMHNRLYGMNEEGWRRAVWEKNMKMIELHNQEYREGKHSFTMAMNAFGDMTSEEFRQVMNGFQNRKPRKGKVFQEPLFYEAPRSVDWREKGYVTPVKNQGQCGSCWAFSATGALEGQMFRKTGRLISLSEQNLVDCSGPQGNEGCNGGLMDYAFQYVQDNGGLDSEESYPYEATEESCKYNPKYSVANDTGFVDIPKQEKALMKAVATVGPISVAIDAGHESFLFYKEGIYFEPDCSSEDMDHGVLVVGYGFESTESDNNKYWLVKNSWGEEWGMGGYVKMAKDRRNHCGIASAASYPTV
# Hits are given with their value; - = inactive; ? = inconclusive; . = no result given.
SMILES,GAA850 FXN act,SENP1 inh,HDAC3 inh,CTSL1 counter-1,PfM18AAP inh-1,AHR act,PfM18AAP inh-2,CTSL1 counter-2
Cc1ccc(F)c(S(=O)(=O)NC(=O)C2(C)CCN2C(=O)CC(c2ccccc2)c2ccccc2)c1 (centres undefined),-,-,.,.,.,.,.,.
CN(Cc1ccccc1)C(=O)c1ccccc1C(=O)OCC(=O)N(Cc1ccccc1)C(C)(C)C,-,-,-,.,.,-,.,.
CCOC(=O)c1c(N)sc(C(=O)Nc2ccccc2F)c1C,-,-,-,-,37,-,-,-
COc1cccc(C2C(C#N)=C(N)N(N(C)C)C3=C2C(=O)CCC3)c1 (centres undefined),-,-,-,-,-,-,.,.
CC(C)NC(=O)COc1coc(CN2CCN(c3ccccc3F)CC2)cc1=O,-,-,-,-,-,-,.,.
O=C(/C=C/c1ccc([N+](=O)[O-])cc1)NCc1cccnc1,-,-,-,-,-,-,.,.
COc1ccc(C(=O)Nc2nc(N)n(-c3ccccc3)n2)cc1OC,-,-,-,-,-,-,.,.
NS(=O)(=O)c1ccc(NC(=S)NCc2ccc(Cl)cc2)cc1,-,-,-,-,35,-,-,-
Nc1nncn1C(=O)CCCN1C(=O)c2ccccc2C1=O,-,-,-,-,44,-,47,-
Oc1ccc(/C=N/n2cnn(Cc3ccccc3Cl)c2=S)c(O)c1,-,-,-,-,39,-,-,-
O=C1/C(=C/c2cccnc2)SC(=S)N1Nc1ccccc1,-,-,-,-,37,-,-,-
CC(=O)Nc1ccc2c(c1)c1ccccc1n2C(C)=O,-,-,-,-,-,-,.,.
Cc1cccc(NC(=O)NNC(=O)c2cc3ccccc3cc2O)c1C,-,-,-,-,-,-,.,.
CCOCc1cnc(C)nc1NCC(=O)c1c(C)[nH]c2ccccc12,-,-,-,-,-,-,.,.
NS(=O)(=O)c1ccc(CCNC(=O)CN2CCN(Cc3cccc4ccccc34)CC2)cc1,-,-,-,-,-,-,.,.
COc1ccc(S(=O)(=O)N2CCOC2CNC(=O)C(=O)NCCCN2CCCC2=O)cc1OC (centres undefined),-,-,.,.,.,.,.,.
COc1ccc(S(=O)(=O)Nc2cccc3ccc(O)cc23)cc1,-,-,-,-,.,-,.,.
O=C(Cn1cc(COc2ccc(Br)cc2[N+](=O)[O-])nn1)c1ccc(O)cc1,-,-,.,.,.,.,.,.
COc1cc(/C=N/Nc2ccc(C(=O)O)cc2)ccc1O,-,-,-,-,50,-,-,-
C=CCNc1nc(C(=O)OCC(=O)NCc2cccc(Cl)c2)cs1,-,-,-,.,.,-,.,.
O=C(NCCN1CCOCC1)c1cc(-c2ccc(Br)cc2)on1,-,-,-,-,-,-,.,.
O=C(NNc1nc2ccccc2nc1C(F)(F)F)c1ccccc1,-,-,-,-,34,-,-,-
CCCCCn1cnc2c(=S)nc(N)[nH]c21,-,-,.,.,41,.,-,-
C=Cc1ccc2c(c1)N(C)C(=C)S2,-,-,-,-,47,-,-,-
CCC(C)C(NC(=O)C1CCC(C)CC1)C(=O)NCc1ccco1 (centres undefined),-,-,-,-,-,-,.,.
SMILES,GAA850 FXN act,SENP1 inh,HDAC3 inh,CTSL1 counter-1,PfM18AAP inh-1,AHR act,PfM18AAP inh-2,CTSL1 counter-2
OCCN1CCN(C(=S)c2ccc(Cl)c(Cl)c2)CC1,-,-,-,-,49,-,-,-
CN1CCN(c2ccc(NC(=O)c3ccc([N+](=O)[O-])o3)cc2Cl)CC1,-,-,-,-,-,-,.,.
CC(C)N(Cc1ccccc1)C(=O)CCS(=O)(=O)c1ccc2c(c1)oc(=O)n2C,-,-,-,-,-,-,.,.
CC(C)(C)NC(=O)C1C(c2ccc(C(F)(F)F)cc2)=Nc2ccccc2N1C(=O)c1cccc2ccccc12 (centres undefined),.,-,.,.,.,.,.,.
CCn1c(/C=C/c2ccc(O)cc2)nc2ccccc2c1=O,-,-,-,-,-,-,.,.
CCCCC(=O)N(C)c1c(CC)nc2c(OCc3cc(Cl)cc(Cl)c3)cccn12,-,-,.,.,.,.,.,.
S=c1cn[nH]c2ccccc12,-,-,.,.,.,.,.,.
CCOC(=O)c1nn(-c2ccc(F)cc2)c(=O)cc1OCC(=O)Nc1ccc(F)c(F)c1,-,-,.,-,.,-,.,.
O/N=C(\Cn1ccnc1)c1ccccc1,-,-,.,.,.,.,.,.
COc1ccc(N2C(N)=C(C#N)C(c3ccsc3)C3=C2CCCC3=O)c(OC)c1 (centres undefined),-,-,.,-,35,-,-,-
CC(C)(C)c1ccc(O)c(N=Cc2cc3c(cc2[N+](=O)[O-])OCO3)c1,-,-,-,-,36,-,90,-
C(=N\Nc1nncc2ccccc12)/c1ccccn1,-,-,-,-,-,-,.,.
Cc1cccc(NCc2nc3ccccc3n2Cc2ccccc2)c1,-,-,-,-,-,-,.,.
Oc1ccccc1N1CCN(c2ncccn2)CC1,-,-,-,-,42,-,-,-
CC(C)c1ccc(S(=O)(=O)N2CCN(CC(=O)c3ccc(O)c(O)c3)CC2)cc1,-,-,-,-,67,-,36,-
Cc1nnc(NC(=O)c2ccc(F)c(S(=O)(=O)N3CCCCC3)c2)s1,-,-,-,-,-,-,.,.
CC(Sc1ccccc1)C(=O)NN=C1CCCCCC1 (centres undefined),-,-,-,-,-,-,.,.
O=C(N/N=C/c1ccc(O)c(O)c1O)/C(=C/c1ccc([N+](=O)[O-])cc1)NC(=O)c1ccccc1,-,-,-,-,54,-,34,-
COc1ccc(NC(=O)C2(C)Cc3c(-c4ccc(NC(C)=O)cc4)ccnc3O2)cc1OC (centres undefined),-,-,.,.,.,.,.,.
N#C/C(=C\c1ccccc1)C(=O)Nc1nncs1,-,-,-,-,35,-,37,-
O=C(CN1CCN(S(=O)(=O)c2ccc(Br)cc2)CC1)c1ccc(O)c(O)c1,-,-,-,-,72,-,40,-
O=C(NNc1cccc(Cl)n1)Nc1ccccc1,-,-,-,-,59,-,43,-
Cc1nc(-c2ccc(O)c(O)c2)cs1,-,-,-,-,94,-,87,-
COc1cccc(C(=O)Nc2c(F)cccc2F)c1,-,-,-,-,-,-,.,.
CN(C(=O)CSc1nncc2ccccc12)c1ccccc1,-,-,-,.,.,-,.,.
Fc1ccc(-n2c(=S)[nH]c3cccnc32)cc1,-,-,-,-,37,-,-,-
O=C(NCc1ccccc1)NCc1cccs1,-,-,-,-,-,-,.,.
O=c1[nH]cc(S(=O)(=O)N2CCN(c3cccc(Cl)c3)CC2)c(=O)[nH]1,-,-,-,-,.,-,.,.
